What was measured:
[1] = Iron chelating activity assessed as removal of [59]-Fe from [59]-Fe-labeled transferrin at 1 mM measured per hr by spectrometric analysis; format: physicochemical; conditions: 1000 µM
Procedure, shortened: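 About 10^6 cpm of 59Fe-labeled transferrin in 1.0 mL of 0.1 M Hepes (pH 7.00), inside a dialysis sack, dialyzed at room temperature against 25.0 mL of 1.00 mM ligand in the same buffer. Dialysate aliquots of 1.00 mL taken at intervals were gamma-counted (800-1400 keV window). Initial release rates were derived from these counts.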

Mus musculus [2] = assay: Iron chelating activity in iron-overloaded BDF1 mouse assessed as iron level in liver at 80 mg/kg, ip treated from day 8 to 13 after erythrocyte suspension injection on day 1, 3 and 5 by atomic absorption spectroscopic analysis; format: functional; conditions: route intraperitoneal
Procedure, shortened: (§1)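 Iron-loaded male BDF1 mice (10 per group) given ip drug in EtOH/Tween 80/saline vehicle daily on days 8-13. On day 15, under Et2O, mice were exsanguinated. Organs were washed, frozen, thawed, weighed and homogenized in 0.014 M NaCl made with iron-free water; supernatant iron was measured by AAS, as μg/mouse. Mean ± SD; t test versus iron-loaded vehicle control.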

[3] = Iron chelating activity assessed as removal of iron from ferritin after 20 hrs by atomic absorption spectrophotometric analysis; format: physicochemical
Procedure, shortened: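 Ferritin holding 1.34 mg total Fe was dialyzed at room temperature against 25.0 mL of 1.00 mM ligand solution. Iron in the dialysate was measured by atomic absorption spectroscopy at 20 h.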

Mus musculus [4] = assay: Iron chelating activity in iron-overloaded BDF1 mouse assessed as iron level in lung at 80 mg/kg, ip treated from day 8 to 13 after erythrocyte suspension injection on day 1, 3 and 5 by atomic absorption spectroscopic analysis; format: functional; conditions: route intraperitoneal; procedure, shortened: as §1
Mus musculus [5] = assay: Iron chelating activity in iron-overloaded BDF1 mouse assessed as daily urinary iron level at 40 mg/kg, ip treated from day 8 to 13 after erythrocyte suspension injection on day 1, 3 and 5 by atomic absorption spectroscopic analysis; format: functional, Urine; conditions: route intraperitoneal
[6] = Binding affinity to Fe(NO3)3 assessed as stability constant at pH 7.4 after 1 hr; conditions: pH 7.4, 1 h
Mus musculus [7] = assay: Iron chelating activity in iron-overloaded BDF1 mouse assessed as iron level in spleen at 40 mg/kg, ip treated from day 8 to 13 after erythrocyte suspension injection on day 1, 3 and 5 by atomic absorption spectroscopic analysis; format: functional; conditions: route intraperitoneal; procedure, shortened: as §1
Mus musculus [8] = assay: Iron chelating activity in iron-overloaded BDF1 mouse assessed as iron level in liver at 40 mg/kg, ip treated from day 8 to 13 after erythrocyte suspension injection on day 1, 3 and 5 by atomic absorption spectroscopic analysis; format: functional; conditions: route intraperitoneal; procedure, shortened: as §1
Mus musculus [9] = assay: Iron chelating activity in iron-overloaded BDF1 mouse assessed as iron level in heart at 40 mg/kg, ip treated from day 8 to 13 after erythrocyte suspension injection on day 1, 3 and 5 by atomic absorption spectroscopic analysis; format: functional; conditions: route intraperitoneal; procedure, shortened: as §1
Mus musculus [10] = assay: Iron chelating activity in iron-overloaded BDF1 mouse assessed as iron level in heart at 80 mg/kg, ip treated from day 8 to 13 after erythrocyte suspension injection on day 1, 3 and 5 by atomic absorption spectroscopic analysis; format: functional; conditions: route intraperitoneal; procedure, shortened: as §1
Mus musculus [11] = assay: Iron chelating activity in iron-overloaded BDF1 mouse assessed as iron level in lung at 40 mg/kg, ip treated from day 8 to 13 after erythrocyte suspension injection on day 1, 3 and 5 by atomic absorption spectroscopic analysis; format: functional; conditions: route intraperitoneal; procedure, shortened: as §1
[12] = Binding affinity to FeSO4 assessed as stability constant at pH 7.4 after 1 hr; format: physicochemical; conditions: pH 7.4, 1 h
Procedure, shortened: (§2)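 Continuous-variation (Job) method: iron and ligand solutions diluted after 1 h to 10.00 mL with 50 mM barbital buffer (pH 7.4), all containing 0.100 M KNO3. Visible absorbance at λmax was read at several times to confirm equilibrium. Absorbance was plotted against metal/(metal + ligand) to give the stoichiometry and minimum stability constant.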

Mus musculus [13] = assay: Iron chelating activity in iron-overloaded BDF1 mouse assessed as transferrin saturation at 80 mg/kg, ip treated from day 8 to 13 after erythrocyte suspension injection on day 1, 3 and 5 relative to control; format: functional; conditions: route intraperitoneal
Procedure, shortened: (§3)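 Iron-loaded male BDF1 mice (10 per group) received ip drug daily on days 8-13, with non-loaded and iron-loaded vehicle-treated control groups. On day 15, blood collected by cardiac puncture under Et2O was pooled per group. Percent transferrin saturation was measured with a standard hematologic kit.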

Mus musculus [14] = assay: Iron chelating activity in iron-overloaded BDF1 mouse assessed as daily urinary iron level at 80 mg/kg, ip treated from day 8 to 13 after erythrocyte suspension injection on day 1, 3 and 5 by atomic absorption spectroscopic analysis; format: functional, Urine; conditions: route intraperitoneal
Mus musculus [15] = assay: Iron chelating activity in iron-overloaded BDF1 mouse assessed as transferrin saturation at 40 mg/kg, ip treated from day 8 to 13 after erythrocyte suspension injection on day 1, 3 and 5 relative to control; format: functional; conditions: route intraperitoneal; procedure, shortened: as §3
Mus musculus [16] = assay: Iron chelating activity in iron-overloaded BDF1 mouse assessed as iron level in spleen at 80 mg/kg, ip treated from day 8 to 13 after erythrocyte suspension injection on day 1, 3 and 5 by atomic absorption spectroscopic analysis; format: functional; conditions: route intraperitoneal; procedure, shortened: as §1
[17] = Binding affinity to Fe(NO3)3 assessed as stability constant at pH 7.5 after 1 hr; format: physicochemical; conditions: pH 7.5, 1 h
[18] = Binding affinity to FeSO4 assessed as stability constant at pH 7.5 after 1 hr; format: physicochemical; conditions: pH 7.5, 1 h
[19] = Binding affinity to Fe(NO3)3 assessed as stability constant at pH 7.4 after 1 hr; format: physicochemical; conditions: pH 7.4, 1 h; procedure, shortened: as §2
Mus musculus [20] = assay: Iron chelating activity in iron-overloaded BDF1 mouse assessed as transferrin saturation at 50 mg/kg, ip treated from day 8 to 13 after erythrocyte suspension injection on day 1, 3 and 5 relative to control; format: functional; conditions: route intraperitoneal; procedure, shortened: as §3
Mus musculus [21] = assay: Iron chelating activity in iron-overloaded BDF1 mouse assessed as iron level in heart at 100 mg/kg, ip treated from day 8 to 13 after erythrocyte suspension injection on day 1, 3 and 5 by atomic absorption spectroscopic analysis; format: functional; conditions: route intraperitoneal; procedure, shortened: as §1
Mus musculus [22] = assay: Iron chelating activity in iron-overloaded BDF1 mouse assessed as iron level in lung at 100 mg/kg, ip treated from day 8 to 13 after erythrocyte suspension injection on day 1, 3 and 5 by atomic absorption spectroscopic analysis; format: functional; conditions: route intraperitoneal; procedure, shortened: as §1
Mus musculus [23] = assay: Iron chelating activity in iron-overloaded BDF1 mouse assessed as daily urinary iron level at 50 mg/kg, ip treated from day 8 to 13 after erythrocyte suspension injection on day 1, 3 and 5 by atomic absorption spectroscopic analysis; format: functional, Urine; conditions: route intraperitoneal
Mus musculus [24] = assay: Iron chelating activity in iron-overloaded BDF1 mouse assessed as iron level in liver at 50 mg/kg, ip treated from day 8 to 13 after erythrocyte suspension injection on day 1, 3 and 5 by atomic absorption spectroscopic analysis; format: functional; conditions: route intraperitoneal; procedure, shortened: as §1
Mus musculus [25] = assay: Iron chelating activity in iron-overloaded BDF1 mouse assessed as iron level in heart at 50 mg/kg, ip treated from day 8 to 13 after erythrocyte suspension injection on day 1, 3 and 5 by atomic absorption spectroscopic analysis; format: functional; conditions: route intraperitoneal; procedure, shortened: as §1
Mus musculus [26] = assay: Iron chelating activity in iron-overloaded BDF1 mouse assessed as iron level in spleen at 50 mg/kg, ip treated from day 8 to 13 after erythrocyte suspension injection on day 1, 3 and 5 by atomic absorption spectroscopic analysis; format: functional; conditions: route intraperitoneal; procedure, shortened: as §1
Mus musculus [27] = assay: Iron chelating activity in iron-overloaded BDF1 mouse assessed as transferrin saturation at 100 mg/kg, ip treated from day 8 to 13 after erythrocyte suspension injection on day 1, 3 and 5 relative to control; format: functional; conditions: route intraperitoneal; procedure, shortened: as §3
Mus musculus [28] = assay: Iron chelating activity in iron-overloaded BDF1 mouse assessed as iron level in spleen at 100 mg/kg, ip treated from day 8 to 13 after erythrocyte suspension injection on day 1, 3 and 5 by atomic absorption spectroscopic analysis; format: functional; conditions: route intraperitoneal; procedure, shortened: as §1
Mus musculus [29] = assay: Iron chelating activity in iron-overloaded BDF1 mouse assessed as daily urinary iron level at 100 mg/kg, ip treated from day 8 to 13 after erythrocyte suspension injection on day 1, 3 and 5 by atomic absorption spectroscopic analysis; format: functional, Urine; conditions: route intraperitoneal
Mus musculus [30] = assay: Iron chelating activity in iron-overloaded BDF1 mouse assessed as iron level in liver at 100 mg/kg, ip treated from day 8 to 13 after erythrocyte suspension injection on day 1, 3 and 5 by atomic absorption spectroscopic analysis; format: functional; conditions: route intraperitoneal; procedure, shortened: as §1
Mus musculus [31] = assay: Iron chelating activity in iron-overloaded BDF1 mouse assessed as iron level in lung at 50 mg/kg, ip treated from day 8 to 13 after erythrocyte suspension injection on day 1, 3 and 5 by atomic absorption spectroscopic analysis; format: functional; conditions: route intraperitoneal; procedure, shortened: as §1
[32] = Binding affinity to Fe(NO3)3 assessed as stability constant; format: physicochemical
Procedure, shortened: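 Minimum stability constant and stoichiometry were found by continuous variation (Job plot). Metal and ligand solutions stood 1 h and were then diluted with 50 mM barbital buffer (pH 7.4) containing 0.100 M KNO3. Visible absorbance at λmax was read at several times to confirm equilibrium. Absorbance was plotted against metal/(metal + ligand).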

Mus musculus [33] = assay: Iron chelating activity in iron-overloaded BDF1 mouse assessed as iron level in spleen at 125 mg/kg, ip treated from day 8 to 13 after erythrocyte suspension injection on day 1, 3 and 5 by atomic absorption spectroscopic analysis; format: functional; conditions: route intraperitoneal; procedure, shortened: as §1
Mus musculus [34] = assay: Iron chelating activity in iron-overloaded BDF1 mouse assessed as daily urinary iron level at 125 mg/kg, ip treated from day 8 to 13 after erythrocyte suspension injection on day 1, 3 and 5 by atomic absorption spectroscopic analysis; format: functional, Urine; conditions: route intraperitoneal
Mus musculus [35] = assay: Iron chelating activity in iron-overloaded BDF1 mouse assessed as iron level in liver at 125 mg/kg, ip treated from day 8 to 13 after erythrocyte suspension injection on day 1, 3 and 5 by atomic absorption spectroscopic analysis; format: functional; conditions: route intraperitoneal; procedure, shortened: as §1
Mus musculus [36] = assay: Iron chelating activity in iron-overloaded BDF1 mouse assessed as transferrin saturation at 125 mg/kg, ip treated from day 8 to 13 after erythrocyte suspension injection on day 1, 3 and 5 relative to control; format: functional; conditions: route intraperitoneal; procedure, shortened: as §3
Mus musculus [37] = assay: Iron chelating activity in iron-overloaded BDF1 mouse assessed as iron level in lung at 125 mg/kg, ip treated from day 8 to 13 after erythrocyte suspension injection on day 1, 3 and 5 by atomic absorption spectroscopic analysis; format: functional; conditions: route intraperitoneal; procedure, shortened: as §1
Mus musculus [38] = assay: Iron chelating activity in iron-overloaded BDF1 mouse assessed as iron level in heart at 125 mg/kg, ip treated from day 8 to 13 after erythrocyte suspension injection on day 1, 3 and 5 by atomic absorption spectroscopic analysis; format: functional; conditions: route intraperitoneal; procedure, shortened: as §1

Row | SMILES | Activity [1] [%] | Activity (Mus musculus [2]) [µg] | Activity [3] [µM] | Activity (Mus musculus [4]) [µg] | Activity (Mus musculus [5]) [µg] | Activity (Mus musculus [7]) [µg] | Activity (Mus musculus [8]) [µg] | Activity (Mus musculus [9]) [µg] | Activity (Mus musculus [10]) [µg] | Activity (Mus musculus [11]) [µg] | Activity [12] | Activity (Mus musculus [13]) [%] | Activity (Mus musculus [14]) [µg] | Activity (Mus musculus [15]) [%] | Activity (Mus musculus [16]) [µg] | Activity [32] | other results
1 | N/C(S)=N/N=C/c1ccccn1 | 0.3 | – | – | – | – | – | – | – | – | – | – | – | – | – | – | – | –
2 | NC(=S)N/N=C/c1cnccn1 | 0.3 | 156 | 1.4 | 16.1 | 1.1 | 16.7 | 171 | 9.2 | 9.4 | 15.4 | > 17 | 44 | 1.1 | 58 | 14.6 | – | Activity [6]: > 25
3 | S=C([S-])N/N=C/c1cnccn1.[Na+] | 0.4 | 176 | 48.8 | 17.7 | 1.4 | 14 | 193 | 8.5 | 10.6 | 14.8 | – | 27 | 5.5 | 51 | 18.6 | – | Activity [17]: > 25; Activity [18]: > 17
4 | C(=N\Nc1cnccn1)/c1cnccn1 | 0.1 | – | < 1 | – | – | – | – | – | – | – | 16.4 | – | – | – | – | – | Activity [19]: > 27; Activity (Mus musculus [20]): 44%; Activity (Mus musculus [21]): 7.6 µg; Activity (Mus musculus [22]): 12.8 µg; Activity (Mus musculus [23]): 3.4 µg; Activity (Mus musculus [24]): 174 µg; Activity (Mus musculus [25]): 7.4 µg; Activity (Mus musculus [26]): 16.4 µg; Activity (Mus musculus [27]): 38%; Activity (Mus musculus [28]): 14.9 µg; Activity (Mus musculus [29]): 4.9 µg; Activity (Mus musculus [30]): 164 µg; Activity (Mus musculus [31]): 14.6 µg
5 | CC(=O)N(O)CCCCCNC(=O)CCC(=O)N(O)CCCCCNC(=O)CCC(=O)N(O)CCCCCN [DEFEROXAMINE] | 1 | – | 25.2 | – | – | – | – | – | – | – | – | – | – | – | – | 30.6 | Activity (Mus musculus [33]): 19.2 µg; Activity (Mus musculus [34]): 3 µg; Activity (Mus musculus [35]): 132 µg; Activity (Mus musculus [36]): 75%; Activity (Mus musculus [37]): 16.4 µg; Activity (Mus musculus [38]): 9.4 µg
6 | O=c1cccccc1O [TROPOLONE] | 19.7 | – | 4.1 | – | – | – | – | – | – | – | – | – | – | – | – | 10.5 | –
